pEC50: −log10 of the molar value.
These compounds were tested against T1, Glutamate receptor 4 (Homo sapiens, UniProt P48058) (assay: Potentiation of responses mediated by 100 uM L-glutamate in transfected HEK293 cells expressing human homomeric iGluR4 flip receptors.).
Assay type: functional, cell-based
Outline: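 Calcium influx was measured in confluent HEK293 cells stably expressing human homomeric iGluR4 flip, loaded 60 min with 20 µM Fluo3-AM in HEPES buffer (pH 7.1-7.3, 5 mM Ca2+). Compound at several concentrations preceded 100 µM glutamate by 5 min. Fluorescence was read before and 3 min after glutamate. Responses were scaled to 100 µM cyclothiazide, and EC50 was taken as the mean of at least three experiments.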

T1 sequence (P48058 whole entry): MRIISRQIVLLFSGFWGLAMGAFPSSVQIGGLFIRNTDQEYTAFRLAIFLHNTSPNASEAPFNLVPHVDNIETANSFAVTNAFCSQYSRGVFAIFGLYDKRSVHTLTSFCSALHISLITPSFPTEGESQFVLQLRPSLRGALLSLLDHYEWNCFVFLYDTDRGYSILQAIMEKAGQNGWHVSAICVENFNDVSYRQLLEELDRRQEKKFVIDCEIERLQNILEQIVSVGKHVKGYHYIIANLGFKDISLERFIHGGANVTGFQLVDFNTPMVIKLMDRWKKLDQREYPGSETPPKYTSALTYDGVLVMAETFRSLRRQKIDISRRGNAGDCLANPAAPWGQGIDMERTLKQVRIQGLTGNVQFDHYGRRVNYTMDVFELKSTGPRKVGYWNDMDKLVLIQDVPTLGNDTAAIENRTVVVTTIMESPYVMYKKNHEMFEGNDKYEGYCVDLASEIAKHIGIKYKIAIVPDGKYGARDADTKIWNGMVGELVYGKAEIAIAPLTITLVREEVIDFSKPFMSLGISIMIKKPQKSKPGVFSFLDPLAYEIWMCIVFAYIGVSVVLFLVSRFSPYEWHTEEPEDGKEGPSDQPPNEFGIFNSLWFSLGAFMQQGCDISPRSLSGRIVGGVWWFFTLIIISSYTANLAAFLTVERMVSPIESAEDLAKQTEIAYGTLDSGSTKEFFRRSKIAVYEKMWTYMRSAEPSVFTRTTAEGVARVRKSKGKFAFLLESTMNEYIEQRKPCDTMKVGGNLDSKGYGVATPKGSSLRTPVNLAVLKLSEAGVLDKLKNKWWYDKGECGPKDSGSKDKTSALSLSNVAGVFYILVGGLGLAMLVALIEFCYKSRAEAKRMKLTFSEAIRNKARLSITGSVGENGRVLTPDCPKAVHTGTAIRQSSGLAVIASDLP

Q: How did the pEC50 turn out when `CC(C)S(=O)(=O)N[C@@H]1CCC[C@@H]1c1ccc([N+](=O)[O-])cc1` (racemic) was run?
A: 6.72

Q: How did the pEC50 turn out when `CC(C)S(=O)(=O)N[C@H]1CCC[C@@H]1c1ccc(Br)cc1` was run?
A: 7.09

Q: How did the pEC50 turn out when `CC(C)S(=O)(=O)N[C@H]1CCC[C@@H]1c1ccc(Br)cc1` (racemic) was run?
A: 6.89

Q: With `CC(C)S(=O)(=O)N[C@@H]1CCC[C@@H]1c1cccc(F)c1` (racemic) as the compound, how does the pEC50 read?
A: 6.21

Q: How did the pEC50 turn out when `CC(C)S(=O)(=O)N[C@H]1CCC[C@@H]1c1ccccc1` was run?
A: 6.26

Q: How did the pEC50 turn out when `CC(C)S(=O)(=O)N[C@@H]1CCC[C@@H]1c1ccc(Br)cc1` (racemic) was run?
A: 6.83

Q: `CC(C)S(=O)(=O)N[C@@H]1CCC[C@@H]1c1ccc(Cl)cc1` (racemic) was tested. Which pEC50 did it give?
A: 6.61

Q: With `CC(C)S(=O)(=O)N[C@H]1CCC[C@@H]1c1ccc(I)cc1` (racemic) as the compound, how does the pEC50 read?
A: 7.03

Q: With `CC(C)S(=O)(=O)N[C@@H]1CCC[C@@H]1c1ccc(I)cc1` (racemic) as the compound, how does the pEC50 read?
A: 7.34

Q: With `CC(C)S(=O)(=O)N[C@@H]1CCC[C@@H]1c1ccccc1` as the compound, how does the pEC50 read?
A: 5.76

Q: With `CC(C)S(=O)(=O)N[C@@H]1CCC[C@@H]1c1ccc(F)c(F)c1` (racemic) as the compound, how does the pEC50 read?
A: 5.96

Q: `Cc1ccc([C@H]2CCC[C@H]2NS(=O)(=O)C(C)C)cc1` (racemic) was tested. Which pEC50 did it give?
A: 6.36

Q: With `CC(C)S(=O)(=O)N[C@H]1CCC[C@@H]1c1ccc(I)cc1` as the compound, how does the pEC50 read?
A: 7.48

Q: With `CC(C)S(=O)(=O)N[C@@H]1CCC[C@@H]1c1ccc(I)cc1` as the compound, how does the pEC50 read?
A: 7.65

Q: How did the pEC50 turn out when `CC(C)S(=O)(=O)N[C@@H]1CCC[C@@H]1c1cc(F)cc(F)c1` was run?
A: 6.93

Q: `CC(C)S(=O)(=O)N[C@@H]1CCC[C@@H]1c1ccc(Br)cc1` was tested. Which pEC50 did it give?
A: 7.17

Q: `CC(C)S(=O)(=O)N[C@@H]1CCC[C@@H]1c1cc(F)cc(F)c1` (racemic) was tested. Which pEC50 did it give?
A: 6.55

Q: With `CC(C)S(=O)(=O)N[C@@H]1CCC[C@@H]1c1ccc(C#N)cc1` as the compound, how does the pEC50 read?
A: 6.39

What follows are compounds tested against T1, Glutamate receptor 4 (assay: % potentiation of responses mediated by 100 uM L-glutamate in human transfected HEK293 cells expressing homomeric iGluR4 flip receptors at a dose of 3 uM.).
Assay type: functional, cell-based
Outline: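 HEK293 cells stably expressing human iGluR4 flip, as confluent monolayers, loaded 60 min with 20 µM Fluo3-AM in HEPES-buffered saline (5 mM CaCl2, pH 7.1-7.3), then washed. Compound was added 5 min before 100 µM glutamate. Fluorescence was read just before glutamate and 3 min after. Potentiation at 3 µM, the highest dose tested, was expressed relative to 100 µM cyclothiazide (n = 1).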

Q: With `CC(C)S(=O)(=O)N[C@H]1CCC[C@H]1c1cc(F)cc(F)c1` as the compound, how does the Potentiation read?
A: 5%

Q: For `CC(CNS(=O)(=O)C(C)C)c1ccccc1` (racemic), which Potentiation is on record?
A: 0%

Q: Which Potentiation does the source give for `CC(C)S(=O)(=O)N[C@H]1CCC[C@H]1c1ccc(Br)cc1` here?
A: 27%

Q: How did the Potentiation turn out when `CC(C)S(=O)(=O)N[C@@H]1CCC[C@@H]1c1ccccc1` (racemic) was run?
A: 48%

Q: Which Potentiation does the source give for `CC(C)S(=O)(=O)N[C@H]1CCC[C@@H]1c1ccccc1` (racemic) here?
A: 70%

Q: Which Potentiation does the source give for `CC(C)S(=O)(=O)N[C@H]1CCC[C@H]1c1ccc(I)cc1` here?
A: 34%

Q: With `CC(CNS(=O)(=O)C(C)C)c1ccc(Br)cc1` (racemic) as the compound, how does the Potentiation read?
A: 26%

Q: For `CC(C)S(=O)(=O)N[C@@H]1CCC[C@H]1c1ccccc1`, which Potentiation is on record?
A: 6%

Q: How did the Potentiation turn out when `CC(C)S(=O)(=O)N[C@H]1CCC[C@H]1c1ccc(C#N)cc1` was run?
A: 17%

Q: How did the Potentiation turn out when `CC(C)S(=O)(=O)N[C@H]1CCC[C@H]1c1ccccc1` was run?
A: 2%

Q: With `CC(C)S(=O)(=O)N[C@@H]1CCC[C@H]1c1ccc(I)cc1` as the compound, how does the Potentiation read?
A: 12%

Q: Which Potentiation does the source give for `CC(C)S(=O)(=O)N[C@@H]1CCC[C@@H]1c1ccc(F)cc1` (racemic) here?
A: 57%

Q: For `CC(C)S(=O)(=O)N[C@@H]1CCC[C@H]1c1ccc(Br)cc1`, which Potentiation is on record?
A: 2%

Reference: ChEMBL document CHEMBL1135411, “Design and synthesis of a novel series of 1,2-disubstituted cyclopentanes as small, potent potentiators of 2-amino-3-(3-hydroxy-5-methyl-isoxazol-4-yl)propanoic acid (AMPA) receptors” (J Med Chem, 2002)
